The experiment has as its target Scavenger receptor class B member 1 (Mus musculus) (UniProt Q61009). Briefly: inhibitors of HDL-directed cholesterol efflux via mutant SR-BI, dose response, mechanism study for SR-BI HDL uptake inhibitor project, cell-based, ldlA CHO C384S mutant, [3H]cholesterol, powder samples, set 2 (AID 624015). The following applies: [3H]cholesterol efflux to HDL. In short, it runs like this:
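system = Cys384S SR-BI mutant ldlA CHO cells | medium = HEPES pH 7.4 buffered medium, FAF-BSA equilibrated | doses = 0.5% DMSO vehicle | times = 1 h compound pre-incubation, then 2 h HDL efflux, 37 °C | measured by = scintillation counting, medium and cell lysate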

Each structure is given as a SMILES string.

Broadly, the AC50 is the concentration at which the activity in the assay is half-maximal.

Chain of Scavenger receptor class B member 1 (Mus musculus) (Q61009 whole entry, looked up): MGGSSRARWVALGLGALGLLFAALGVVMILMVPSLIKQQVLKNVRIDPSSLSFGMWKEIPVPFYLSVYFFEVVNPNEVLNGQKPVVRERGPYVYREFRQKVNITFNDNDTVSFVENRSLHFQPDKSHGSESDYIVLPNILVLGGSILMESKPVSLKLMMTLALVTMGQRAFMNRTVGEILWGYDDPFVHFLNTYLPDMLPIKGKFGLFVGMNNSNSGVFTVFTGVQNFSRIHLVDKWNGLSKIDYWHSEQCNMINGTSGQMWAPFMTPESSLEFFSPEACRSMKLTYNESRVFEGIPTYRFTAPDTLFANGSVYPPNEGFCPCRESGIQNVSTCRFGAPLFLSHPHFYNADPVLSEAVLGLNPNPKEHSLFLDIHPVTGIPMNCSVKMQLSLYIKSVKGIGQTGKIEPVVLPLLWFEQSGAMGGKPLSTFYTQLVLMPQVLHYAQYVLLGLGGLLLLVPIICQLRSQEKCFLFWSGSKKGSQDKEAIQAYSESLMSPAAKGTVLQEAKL

As to `CC(C)NC(=O)Nc1ccc2c(c1)C(=O)N([C@H](C)CO)C[C@@H](C)[C@H](CN(C)S(=O)(=O)c1ccc(Cl)cc1)O2`, the AC50 was 250 nM.

These data come from PubChem BioAssay AID624015 (Broad Institute, 2012).
